MEKK2 mut-MEK5: MEK5 binding signal on mutant MEKK2 PB1, primary screen, biochemical, multiplex bead flow cytometry, Alexa488-MEK5 | Alexa488-MEK5 binding to MEKK2 mutant | percent response, % at 10 µM | 0.35% of 290,000 active; in the data active = percent response above about 24%, passing the limit was not always enough
Pemphigus Ab inh: inhibitors of pemphigus antibody binding to DSG3, primary screen, biochemical, bead-based, flow cytometry, scFv-GFP; DSG3-coupled beads, scFv-anti-DSG3-GFP binding; hits give low values; binding (percent of control), % at 10 µM; 0.48% of 310,000 active; Desmoglein-3 (Homo sapiens), P32926; AID 588358, 2011;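 active = binding more than 3 SD below its plate's average and above zero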;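 note: hits lower antibody fragment binding to DSG3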
MEKK3 PB1 HTS: modulators of MEKK3-MEK5 PB1 binding, primary screen, biochemical, wildtype MEKK3, multiplex bead flow cytometry, Alexa488-MEK5 | Mitogen-activated protein kinase kinase kinase 3 (Homo sapiens), Q99759 | bead-based flow cytometry, Alexa488-MEK5 binding to MEKK3; actives lie on both sides; 0 = blocked by unlabeled MEK5, 100 = vehicle | binding response (% of control), % at 10 µM | 1.4% of 290,000 active | AID 1529, 2009;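 active = binding response more than 3 SD above or below the average of its plate-row segment, actives on both sides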;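 note: Alexa488 bead fluorescence after subtracting the streptavidin-only scavenger bead signal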
Apaf1 inhib: inhibitors of human Apaf-1 apoptosome, primary screen, biochemical, DEVD-Rh110 fluorescence, uHTS. reconstituted apoptosome caspase-3 activity. inhibition, % at 20 µM. 0.71% of 330,000 active; active = inhibition of at least 40% at 20 µM;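 note: plate controls were DMSO wells for no effect and DEVD-CHO caspase inhibitor wells for full effect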
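Material: reconstituted apoptosome with Apaf-1, cytochrome c, caspase-9, procaspase-3, dATP / Buffer or medium: pH 7.5 Hepes buffer with CHAPS, BSA, DTT / Also added: cytochrome c with DEVD-Rh110 / Schedule: compound with Apaf-1, dATP, procaspase-3 30 min, then 50 min reaction, room temperature / Technique: rhodamine 110 fluorescence at Ex 480/Em 540 nm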
UBC13 polyUb: UBC13 polyubiquitin chain formation inhibitors, primary screen, biochemical, TR-FRET, uHTS | 0.47% of 330,000 active | AID 485273, 2010 | inhibition, % at 20 µM; in the data active = inhibition above about 45%, passing the limit was not always enough
Target sequence (P61088 whole entry, looked up): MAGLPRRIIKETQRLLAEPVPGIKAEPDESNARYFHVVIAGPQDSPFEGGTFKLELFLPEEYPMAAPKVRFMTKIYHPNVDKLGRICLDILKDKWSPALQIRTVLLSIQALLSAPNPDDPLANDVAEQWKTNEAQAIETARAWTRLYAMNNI
MEKK2wt PB1 HTS: modulators of MEK5 binding to wildtype MEKK2, primary screen, biochemical, multiplex bead flow cytometry, Alexa488-MEK5; Mitogen-activated protein kinase kinase kinase 2 (Homo sapiens), Q9Y2U5; Alexa488-MEK5 binding to MEKK2 WT; actives lie on both sides; binding response (% of control), % at 10 µM; 1.1% of 290,000 active; in the data active = binding response below about 67% or above about 130%
MEKK2wt confirm: modulators of MEK5 binding to wildtype MEKK2, confirmation, biochemical, single concentration, multiplex bead flow cytometry. shares compounds with MEKK3 PB1 HTS. 2.4% of 5,900 active. AID 1892, 2009. binding response (% of control), % at 10 µM. Alexa488-MEK5 binding to MEKK2 WT; actives lie on both sides; in the data active = binding response below about 16% or above about 210%; inactive = in between
MEKK2mut confirm: mutant MEKK2 PB1-MEK5 binding signal retest – biochemical, single concentration, multiplex bead flow cytometry, confirmation; shares compounds with MEKK3 PB1 HTS; Alexa488-MEK5 binding to MEKK2 mutant; percent response, % at 10 µM; 2% of 5,900 active; in the data active = percent response mostly above about 71%, no sharp cut-off; inactive = mostly below about 38%;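 note: higher means compound restores mutant binding toward wildtype level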
MEKK3-MEK5 inh: MEKK3 wild-type PB1 binding to MEK5, inhibitors, confirmation, biochemical, bead multiplex flow cytometry, single concentration, wildtype. 1.8% of 5,900 active. binding response (% of control), % at 10 µM. Alexa488-MEK5 binding to MEKK3; hits give low values. AID 1894, 2009. shares compounds with MEKK3 PB1 HTS;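 active = binding response below 72% of control, or above a set upper limit, though filed actives all read lower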;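 note: 100% = DMSO only wells and 0% = binding blocked by excess unlabeled MEK5; lower values mean stronger disruption of MEK5 binding to MEKK3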
* marks the source's active call; other numbers are inactive results; . = no result given; ! = not confirmed by another sample; [ ] = remark or other dose. An excerpt weighted towards active compounds, which were near 3.2% of everything screened.

SMILES	MEKK2 mut-MEK5	Pemphigus Ab inh	MEKK3 PB1 HTS	Apaf1 inhib	UBC13 polyUb	MEKK2wt PB1 HTS	MEKK2wt confirm	MEKK2mut confirm	MEKK3-MEK5 inh
COc1ccc(NC(=O)COC(=O)CNS(=O)(=O)c2ccc(F)c(F)c2F)cc1OC	0	101	135*	-7	-4	105	103	5	107
Clc1cccc(CNCCNCc2cccc(Cl)c2)c1	17	109	115	12	13	187*	161	37	108
Cc1nc2cc(NC(=O)N3CC4(C)CC3CC(C)(C)C4)ccc2n1C (stereo unspecified)	-29	96	2.0*[inhibitor]	-15	-2	-2.0*[inhibitor]	106	4	101
COCCN(C(=O)C1=COCCO1)c1c(N)n(CC(C)C)c(=O)[nH]c1=O	.	96	.	-1	-2	.	.	.	.
Cc1[nH]n(-c2ccc([N+](=O)[O-])cc2)c(=O)c1C=NCCN1CCN(C(=O)c2cccc(F)c2)CC1	8	104	127*	10	-4	126	110	13	105
COc1ccc(OC)c(NC(=O)c2nc3ccccc3s2)c1	2	.	3.0*[inhibitor]	8	-2	3.0*[inhibitor]	111	6	109
CCOC(=O)c1cnc2ccccc2c1NCCO	-3	108	87	-15	2	99	.	.	.
Cc1cc(C)cc(NC(=O)C2(c3cccs3)CCOCC2)c1	1	113	136*	-7	8	114	95	-7	96
OCc1cc(C(O)CNCCCCCCOCCCCc2ccccc2)ccc1O (stereo unspecified)	9	113	112	42*!	22	144*!	120	2	103
Cc1ccc2cc(C#N)c(SCC(=O)N3CCCC3)nc2c1	-11	98	45*[inhibitor]	-22	24	43*[inhibitor]	94	-8	95
COc1ccc(CN2CCN(c3ccc(F)cc3)CC2)c(OC)c1OC	0	121	104	-6	-8	111	.	.	.
CC(C)(C)NCC(O)CON=C1c2ccccc2-c2ccccc21 (stereo unspecified)	-6	102	91	0	9	106	.	.	.
Oc1cc(NCc2ccc(F)cc2)cc2cccnc12	.	102	.	13	9	.	.	.	.
COC(=O)c1ccc(OCCN2CCCCCC2)cc1	2	107	99	-3	-7	110	.	.	.
COc1cccc(CN(C)CCCn2cnc3c(SC)ncnc32)c1	.	109	.	.	.	.	.	.	.
COc1ccc(C(C(=O)NC2CCCCC2)N(CC2CCCO2)C(=O)C2COc3ccccc3O2)cc1OC (stereo unspecified)	7	.	129*	28	-6	104	100	8	102
Cc1n[nH]c(=O)nc1N/N=C/c1ccc(O)c([N+](=O)[O-])c1	1	104	129*	-4	-75	107	99	0	102
O=C(NC1CCN(Cc2ccccc2)CC1)c1ccc(Cn2c(=S)[nH]c3ccc(N4CCOCC4)cc3c2=O)cc1	26	74	110	18	19	154*	162	39	104
Cc1ccccc1Oc1nc2c(C)cccn2c(=O)c1/C=C(\C#N)C(=O)Nc1c(C)n(C)n(-c2ccccc2)c1=O	0	98	137*	6	-3	102	68	-18	65*
CC1=C(C#N)C(=O)NC(=O)/C1=C/c1ccc(-c2ccc(S(N)(=O)=O)cc2)o1	-13	97	7.0*[inhibitor]	-6	-8	3.0*[inhibitor]	82	-12	88
Cc1nnc(NC(=O)c2nn(CC(C)C)c(=O)c3ccccc23)s1	-2	104	99	0	5	107	.	.	.
Cc1noc(/C=C/c2ccc(-c3ccccc3Cl)o2)c1[N+](=O)[O-]	92*	109	102	22	-86	117	55	-18	54*
COC(=O)CCCC1=CC2=C(c3ccccc3)C(=O)C(C)(OC(=O)C3CCCC3)C(=O)C2=CN1C1CC1 (stereo unspecified)	1	102	122	17	-30	155*	103	0	102
OCC(O)[C@@H](O[C@H]1O[C@H](CO)[C@@H](O)[C@H](O)[C@H]1O)[C@H](O)[C@@H](O)CO (stereo partly specified)	.	95	.	-10	10	.	.	.	.
Cc1cccc2c1-c1sc(C(=O)Nc3ccccc3N3CCN(C)CC3)cc1CO2	4	92	103	8	34	162*	198	46	111
SMILES	MEKK2 mut-MEK5	Pemphigus Ab inh	MEKK3 PB1 HTS	Apaf1 inhib	UBC13 polyUb	MEKK2wt PB1 HTS	MEKK2wt confirm	MEKK2mut confirm	MEKK3-MEK5 inh
CCOc1nc(Nc2ccc(OC)c(Cl)c2)nc(N2CCN(c3ccc(OC)cc3)CC2)n1	33*	.	79*[inhibitor]	13	-11	77	112	4	103
CCN(C(=O)COC(=O)c1cnc(C)cn1)C1CCCCC1	-17	97	1.0*[inhibitor]	-14	-5	2.0*[inhibitor]	99	-5	99
Cc1cc(Sc2nnc(N)s2)c2ccccc2n1	4	.	100	-4	44	102	.	.	.
O=C(NCc1cc2ccccc2[nH]1)C1CCC(=O)N(CCCN2CCCC2=O)C1 (stereo unspecified)	6	108	96	15	-5	99	.	.	.
COc1ccc(-c2noc(CNC(=O)Nc3ccc(F)cc3)n2)cc1	-7	109	95	-11	12	90	.	.	.
CCOc1ccc2ncc(C(=O)c3ccc(OC)cc3)c(N3CCN(CC)CC3)c2c1	1	105	100	0	4	499*	114	13	105
O=C(N/N=C/c1cc2ccccc2nc1Cl)[C@H]1C[C@@H]1c1ccccc1	1	104	168*	25	-13	108	100	-4	103
